Bioassay records: PubChem BioAssay, several laboratories
Compounds with a hit are over-represented: about 1.4% of the library has one in this group of screens.
Thrombin inh – thrombin (human) inhibition; alpha-thrombin, Boc-VPR-AMC fluorogenic substrate cleavage; inhibition, % at 5 µM; actives 0.26% (n = 220,000);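 active = inhibition at or above 40%; inactive = inhibition below 40%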;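 also: 0% = enzyme with no compound and 100% = wells without enzyme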
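System – human alpha-thrombin protein · Reagent – Boc-VPR-AMC substrate, 15 µM final · Compound – 5 µM single dose in 0.2% DMSO · Schedule – reaction at room temperature · Technique – AMC fluorescence at 355 nm excitation and 460 nm emission · Read-out basis – % inhibition relative to enzyme controls and enzyme-free blanks · Control set – no-compound enzyme wells and no-enzyme blanks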
FXIa inh – factor XIa (human) inhibition; purified FXIa, Boc-Glu-Ala-Arg-AMC fluorogenic substrate; inhibition, % at 5 µM; actives 0.14% (n = 220,000); AID 798;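 active = inhibition of at least 40%; inactive = inhibition below 40%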;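 also: fluorescence of freed AMC excited at 355 nm; 0% = enzyme without compound and 100% = no enzyme blank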
KLK5 inh – blocks human kallikrein 5 protease activity; recombinant hK5, fluorogenic AMC substrate cleavage; Q9Y337; actives 0.59% (n = 210,000); inhibition, % at 5 µM; AID 873;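 active = inhibition of 40% or more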;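 also: 0% = enzyme controls without compound and 100% = no-enzyme blanks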
FXIIa inh 1536 – blocks human coagulation factor XIIa protease activity. actives 0.3% (n = 220,000). AID 800. purified FXIIa, Boc-QGR-AMC fluorogenic substrate, 2 h. P00748. inhibition, % at 5 µM; in the data active = inhibition above about 40%;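 also: 0% = enzyme with no compound and 100% = blank without enzyme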
Target sequence (P00748 20-372 limits assumed): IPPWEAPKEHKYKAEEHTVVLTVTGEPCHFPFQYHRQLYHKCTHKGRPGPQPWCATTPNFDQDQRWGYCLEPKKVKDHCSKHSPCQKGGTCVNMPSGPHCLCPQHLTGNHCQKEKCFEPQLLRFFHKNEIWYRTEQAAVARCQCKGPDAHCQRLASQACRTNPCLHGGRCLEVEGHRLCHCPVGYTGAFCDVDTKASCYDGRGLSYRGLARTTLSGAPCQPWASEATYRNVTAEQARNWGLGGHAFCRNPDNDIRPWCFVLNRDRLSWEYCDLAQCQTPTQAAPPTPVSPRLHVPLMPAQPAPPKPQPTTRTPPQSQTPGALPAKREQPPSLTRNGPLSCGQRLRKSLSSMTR
Target sequence (P00748 373-615 limits assumed): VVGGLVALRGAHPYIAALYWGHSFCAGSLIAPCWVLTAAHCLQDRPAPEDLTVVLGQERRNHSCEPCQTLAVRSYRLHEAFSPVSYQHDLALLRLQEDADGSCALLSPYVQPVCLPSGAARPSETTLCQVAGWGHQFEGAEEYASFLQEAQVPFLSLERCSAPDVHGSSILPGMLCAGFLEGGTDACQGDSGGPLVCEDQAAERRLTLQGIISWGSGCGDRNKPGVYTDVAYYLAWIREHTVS
Calpain2 inh – calpain II (pig) inhibition | actives 0.37% (n = 220,000) | inhibition, % at 16 µM | purified calpain II, fluorogenic peptide substrate, 30 min | AID 1236;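 active = inhibition above about 50%, limit read from the data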
Numbers without * were called inactive; x = not tested or not shown.

SMILES | Thrombin inh | FXIa inh | KLK5 inh | FXIIa inh 1536 | Calpain2 inh
Cc1cc(C)c2c(=O)cc(C(F)(F)F)oc2n1 | -3 | -5 | x | 0 | -32
CCOC(=O)c1sc(N)c(C#N)c1CSc1nc2ccc(OCC)cc2[nH]1 | -15 | -7 | -3 | -13 | -49
CCCCc1ccc(NC(=O)C(C)CC)cc1 (stereo unspecified) | 5 | 4 | 6 | 14 | -17
C=C(C)CN=c1scc(C)n1/N=C/c1ccco1 | 9 | 4 | 43* | 10 | 7
O=S(N1CCc2ccccc21)C12CC3CC(CC(C3)C1)C2 (stereo unspecified) | 0 | -8 | -30 | -10 | 103*
Cc1ccc(CSC2=NCCN2C(=O)c2ccco2)cc1 | -5 | -10 | 41* | 1 | 27
Cc1cc(F)ccc1N1CCC(N2CCN(CCC(C)C)C(CCO)C2)CC1 (stereo unspecified) | 45* | 40 | 42* | 28 | 15
c1ccc(-c2nc(NCc3cccnc3)c3ccccc3n2)cc1 | -3 | 1 | 10 | 16 | 20
Cc1cc(NC(=NC2CC2)c2ccccc2F)n(-c2ccccc2)n1 | -7 | -7 | -18 | -1 | 2
COc1ccc(S(=O)(=O)CCC(=O)Nc2cc(C)ccc2OC)cc1 | 9 | 1 | x | 17 | -24
Cc1nc(NCCc2ccccc2F)c(C#N)c(C)c1[N+](=O)[O-] | 46* | 14 | 25 | 25 | 16
Nc1nc(-c2ccco2)nn1C(=O)c1cccnc1 | 64* | -6 | -10 | 28 | -3
COc1ccccc1-c1cc(C(=O)NCc2ccco2)no1 | 5 | 11 | 48* | 24 | 12
COc1ccc(-c2cc(C(F)F)n3ncc(C(=O)N4CCc5ccccc54)c3n2)cc1 | 20 | 1 | 2 | 11 | -275
O=C(c1cc2ccccc2oc1=O)N(Cc1cccc(Br)c1)C1CCS(=O)(=O)C1 (stereo unspecified) | -7 | -4 | -2 | 8 | -14
O=C(COc1ccccc1C(=O)O)Nc1ccc(SC(F)F)cc1 | 48* | 15 | x | 16 | 23
O=C(CSc1nc2nc[nH]c2c(=O)[nH]1)NC1CCCCC1 | 46* | -11 | -20 | -2 | -21
Cc1cccc(/N=C/c2c(O)[nH]c3ccccc23)n1 | 8 | 9 | 15 | 14 | 5
C#CC1(NC(=O)NCCCC)CCCCC1 | 1 | 2 | x | 12 | -3
COCCNCC(=O)Nc1nc(C)cs1 | 14 | 46* | 27 | 102* | 19
COC(=O)c1cc2occc2n1CC(=O)Nc1cc(OC)cc(OC)c1 | 18 | 2 | 62* | 27 | -2
CCOC(=O)Cc1cc(OC)c(OC)cc1Cc1cc(OC)c(OC)cc1CC(=O)OCC | 9 | -12 | -10 | -4 | 15
OCCN1CCN(c2ncnc3sc(-c4ccccc4)cc23)CC1 | x | -2 | -1 | 3 | -17
CCOC(=O)Cc1csc(NC(=O)c2sc3nc4cc(C)ccc4cc3c2N)n1 | 0 | 10 | -5 | 11 | -82
C/C(CC(=O)NC1CCCC1)=N\NC(=O)c1ccc([N+](=O)[O-])c(Cl)c1 | -3 | 1 | -14 | 8 | -2
SMILES | Thrombin inh | FXIa inh | KLK5 inh | FXIIa inh 1536 | Calpain2 inh
CCOC(=O)c1nnc(-c2cccs2)nc1NC(C)C | 4 | 0 | 115* | 2 | 11
O=C(NCc1ccc(F)cc1)c1ccc(S(=O)(=O)Nc2cccc(C(F)(F)F)c2)cc1 | 25 | 5 | 49* | 10 | 4
COc1cc(/C=C2/SC(=O)NC2=O)ccc1Oc1ccc([N+](=O)[O-])cc1[N+](=O)[O-] | 2 | 5 | 12 | 17 | 63*
Cc1ccc2c(c1)CC1(CN2C)C(=O)OC(C)(C)OC1=O | 73* | 14 | 9 | 16 | 18
O=C(c1cccc(Cl)c1)N1CCN(Cc2ccccc2F)CC1 | 23 | -3 | 94* | 3 | -4
COc1cc(C(=O)N2CCN(Cc3ccccc3C(F)(F)F)CC2)cc(OC)c1OC | -4 | 8 | 0 | 13 | -27
C=CCN1C(=O)C(C(C)CC)NC1=S (stereo unspecified) | 41* | 36 | 88* | 23 | 10
COc1ccc(C(=O)N/N=C/c2ccc(OC(=O)c3ccccc3)cc2)cc1 | -1 | -3 | -5 | 1 | 7
C=CCN1N=C(c2ccc(NC(=O)c3ccccc3)cc2)CSC1=O | -10 | -4 | -5 | 1 | 5
Cc1nc(/N=C\N(C)C)sc1C(=O)Nc1ccccc1 | 25 | 11 | 48* | 14 | 34
Cc1ccc(-c2nc(N)sc2-c2ccc(C)cc2)cc1 | -5 | 2 | 0 | 8 | 62*
COc1ccccc1-c1nnc(SCC(=O)O)n1-c1ccc(C)cc1 | -8 | -2 | -4 | 8 | -15
Cc1cc(C)cc(C(=O)NCC(=O)OCc2c(C)noc2C)c1 | -7 | -4 | -29 | 4 | 0
O=C(CSc1nc2ccccc2c(=O)[nH]1)c1ccccc1 | 5 | 10 | -7 | 15 | -10
CNC(=S)N/N=C/c1c(Cl)cccc1Cl | 35 | 1 | 15 | 10 | 27
CCOC(=O)CNC(=O)Cn1cnc2c(nnn2-c2cccc(Cl)c2)c1=O | 1 | 12 | -9 | 43* | 20
COc1ccc(-c2cc(C(F)(F)F)c(C#N)c(SCC(=O)O)n2)cc1OC | 9 | 35 | 48* | 18 | -87
Cc1cc(N2C(=O)CC(Cc3ccccc3)C2=O)no1 (stereo unspecified) | -5 | 4 | -21 | -4 | -40
O=C(CNC(=S)N(Cc1ccccc1)Cc1ccccc1F)NCCc1ccccc1 | 9 | 11 | 18 | 41* | 37
CC(/C=N/NC(=O)c1cc(C(C)C)[nH]n1)=C\c1ccccc1 | 46* | 4 | 29 | -5 | 27
S=C(NCc1ccco1)N/N=C/c1ccccc1Cl | -9 | 7 | -15 | 14 | 46
CCOC(=O)C(=O)N(Nc1ccc(C)cc1)c1ccc(C)cc1 | 11 | 50* | 34 | 24 | 6
CCCN(CCC)C(=O)CC(c1ccccc1)c1ccc(C)cc1O (stereo unspecified) | -3 | -6 | -59 | -4 | 48
CC(C)(C)c1nc(SCC(=O)NCc2ccco2)c2ccccc2n1 | 0 | 2 | -25 | 5 | -20
CC(=O)Nc1nnc(SCc2ccc(F)cc2)s1 | 12 | 1 | 56* | 11 | 11
